# Assay outcomes deposited in PubChem by Broad Institute.
# T cruzi growth: T. cruzi intracellular proliferation inhibitors, primary screen, cell-based, beta-gal Tulahuen parasites, NIH3T3 host, luminescence; 5.9% of 77,000 active; inhibition, % at 8.34 µM; AID 624255, 2012; T. cruzi beta-gal in NIH3T3, GalScreen luminescence, 90 h;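 active = mean inhibition above about 93%, with at least 55% of replicates each passing it, limit read from the data, passing the limit was not always enough; inconclusive = only one of those two conditions holds; inactive = neither condition holds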
# IDH1 mut inh: inhibitors of IDH1 R132H reductase, primary screen, biochemical, plate reader, single point | Isocitrate dehydrogenase [NADP] cytoplasmic (Homo sapiens), O75874 | diaphorase/resazurin fluorescence, 60 min | inhibition, % at 10 µM | 0.18% of 70,000 active; in the data active = inhibition above about 34%; inconclusive = no clear call, values can overlap the other calls; inactive = below about 11%;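 also: 0% = DMSO and 100% = no enzyme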
# Pf Dd2 inh: P. falciparum Dd2 growth inhibitors, primary screen, SYBR Green fluorescence, single dose replicates | 72 h; stronger effect = lower value | activity change, % at 10 µM | 2.3% of 94,000 active | AID 1159554, 2015; in the data active = activity change below about -80%; inconclusive = no clear call, values can overlap the other calls
# KDM4C inh: inhibitors of GASC-1 (KDM4C) histone demethylase, primary screen, biochemical, single concentration HTS. Lysine-specific demethylase 4C (Homo sapiens), Q9H3R0. GST-KDM4C 2-372, H3K9me3 peptide, LANCE TR-FRET. inhibition, % at 12.5 µM. 0.15% of 96,000 active. AID 720574, 2013;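 active = mean replicate inhibition above about 25%, with at least 55% of replicates also reaching it, limit read from the data, passing the limit was not always enough; inconclusive = only one of those two conditions met; inactive = neither condition met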
# Target sequence (Q9H3R0 2-372 limits assumed): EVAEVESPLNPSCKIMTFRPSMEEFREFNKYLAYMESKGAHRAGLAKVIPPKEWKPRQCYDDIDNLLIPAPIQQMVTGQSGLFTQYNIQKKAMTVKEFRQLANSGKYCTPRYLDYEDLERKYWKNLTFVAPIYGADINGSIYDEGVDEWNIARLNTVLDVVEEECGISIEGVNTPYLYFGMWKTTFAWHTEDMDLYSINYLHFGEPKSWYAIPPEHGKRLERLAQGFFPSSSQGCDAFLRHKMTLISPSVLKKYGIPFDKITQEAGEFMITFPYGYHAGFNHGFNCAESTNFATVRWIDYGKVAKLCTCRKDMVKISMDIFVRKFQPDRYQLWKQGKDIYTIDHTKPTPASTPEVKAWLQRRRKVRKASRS
#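 Test system – GST-tagged GASC-1 (JMJD2C) catalytic fragment, aa 2-372 · Medium – HEPES buffer, pH 7.5, plus ascorbate · Reagent – H3K9me3 peptide with Fe(II)/2OG · Compound – one test concentration per compound · Timing – 30 min reaction, 60 min detection, RT · Technique – TR-FRET with Eu antibody and ULight streptavidin, EDTA stop · Read-out basis – inhibition from TR-FRET ratio decrease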
# The depositor's hits bear a star; ? = inconclusive; nt = not tested or not shown; ! = not active in a repeat. In the library only some 5.8% were active in any assay of this set; here they are far more common.
SMILES,T cruzi growth,IDH1 mut inh,Pf Dd2 inh,KDM4C inh
C[C@H](CO)N1C[C@H](C)[C@H](CN(C)Cc2ccc(C(=O)Nc3ccccc3N)cc2)OCCCC[C@H](C)Oc2ccc(NC(=O)C3CCCCC3)cc2C1=O,nt,2.5,-92.5*,-1.5
O=C(C[C@@H]1CC[C@@H]2[C@H](COC[C@H](O)CN2S(=O)(=O)c2ccccc2)O1)NCc1ccc(-c2ccccc2)cc1,52.3,nt,-41.5,-1.2
O=C(NO)c1ccc(C(=O)N/N=C/c2ccccc2Br)cc1,nt,0.9,nt,nt
CCC(=O)N1CC2(C1)[C@H](c1ccccc1)[C@@H](CO)N2CCC(F)(F)F,nt,nt,-1.3,16.9
CO[C@@H]1CN(C)C(=O)c2ccc(NC(=O)c3cc(C)on3)cc2OC[C@@H](C)N(C(=O)C2CC2)C[C@H]1C,65.5,0.0,nt,0.2
C[C@@H]1CN([C@H](C)CO)C(=O)c2cc(NC(=O)Cc3ccccc3)ccc2O[C@@H](C)CCCCO[C@@H]1CN(C)S(=O)(=O)c1ccccc1,nt,-1.9,-81.1*,0.2
C[C@@H]1CN([C@H](C)CO)C(=O)c2cc(NS(=O)(=O)c3cn(C)cn3)ccc2O[C@H]1CN(C)Cc1ccc(Cl)c(Cl)c1,0.8,nt,0.9,-0.5
CCCNC(=O)Nc1ccc2c(c1)C(=O)N(C)C[C@H](OC)[C@H](C)CN(C(C)=O)[C@H](C)CO2,31.8,-0.4,3.7,3.0
C[C@@H]1CCCCO[C@@H](CN(C)S(=O)(=O)c2ccc(F)cc2)[C@H](C)CN([C@H](C)CO)C(=O)c2cc(NC(=O)Cc3ccccc3)ccc2O1,48.8,0.2,-76.7,-0.8
C[C@@H]1CN([C@H](C)CO)C(=O)c2cc(NC(=O)Cc3ccccc3)ccc2O[C@@H](C)CCCCO[C@H]1CN(C)C(=O)Nc1cccc2ccccc12,73.2,0.2,-87.5*,-0.2
COc1ccc2c3c(n(C)c2c1)[C@@H](CO)NCC31CCN(Cc2ccc(-c3ccccn3)cc2)CC1,nt,nt,-88.3*,0.1
CN(C)C(=O)c1cccc(-c2ccc([C@@H]3[C@@H](CO)N4CCCCN(C(=O)C5CCC5)C[C@H]34)cc2)c1,84.2,nt,26.4,1.6
COc1cccc(NC(=O)N(C)C[C@@H]2Oc3cc(C#Cc4ccncc4)ccc3S(=O)(=O)N([C@H](C)CO)C[C@@H]2C)c1,68.3,-10.4,?,-2.2
Cn1c(SCC(=O)c2ccc(Cl)cc2)nnc1-c1ccncc1,nt,1.3,nt,nt
COc1ccc(NC(=O)Nc2cccc3c2O[C@@H](CN(C)S(=O)(=O)c2ccc(Cl)cc2)[C@H](C)CN([C@@H](C)CO)C3=O)cc1,-23.5,1.3,-14.9,0.4
C[C@@H]1CN([C@H](C)CO)C(=O)c2cccc(NC(=O)C3CCCCC3)c2O[C@@H]1CN(C)Cc1ccc(C(=O)Nc2ccccc2N)cc1,69.8,-0.7,-84.0*,-1.9
COc1ccc2c3c(n(C)c2c1)[C@H](CO)N(C(=O)C1CC1)CC31CCN(C(=O)Nc2cccc(F)c2)CC1,nt,nt,-81.9*,-0.1
C[C@H](CO)N1C[C@H](C)[C@@H](CN(C)CC2CC2)Oc2ccc(NC(=O)Nc3ccc4c(c3)OCO4)cc2CC1=O,-37.5,0.8,-82.9*,0.1
COc1cccc(-c2ccc([C@@H]3[C@@H](C#N)N(C(=O)Cc4ccncc4)[C@@H]3CO)cc2)c1,74.9,nt,-46.4,-7.2
CCC(=O)N1CC[C@@H]2[C@H]1c1cc(-c3cccc(F)c3)ccc1N(C)[C@H]2CO,62.0,nt,-1.6,1.0
Cc1ccc(S(=O)(=O)N(C)C[C@@H]2OCCCC[C@H](C)Oc3ccc(NC(=O)C4CCCCC4)cc3C(=O)N([C@H](C)CO)C[C@H]2C)cc1,82.2,nt,-85.6*,0.3
COc1ccc(S(=O)(=O)N(C)C[C@@H]2OCCCC[C@@H](C)Oc3ccc(NS(=O)(=O)c4ccc(C)cc4)cc3C(=O)N([C@@H](C)CO)C[C@H]2C)cc1,101.6*,nt,-42.6,-0.2
CN1c2ccc(C#Cc3cccnc3)cc2[C@@H]2[C@@H](CCN2C(=O)C2CCC2)[C@@H]1CO,nt,nt,-87.4*,1.3
CCCN(C)C[C@@H]1Oc2cc(C#Cc3cccnc3)ccc2S(=O)(=O)N([C@H](C)CO)C[C@@H]1C,50.9,1.4,-87.7*,5.8
CO[C@@H]1CN(C)C(=O)c2ccc(NC(=O)c3nc4ccccc4s3)cc2OC[C@H](C)N(Cc2cccnc2)C[C@@H]1C,91.0,nt,-82.7*,1.7
SMILES,T cruzi growth,IDH1 mut inh,Pf Dd2 inh,KDM4C inh
C[C@@H]1CN([C@H](C)CO)C(=O)c2cccc(NC(=O)C3CCCCC3)c2O[C@H]1CN(C)Cc1ccc(C(=O)Nc2ccccc2N)cc1,75.9,nt,-85.5*,-3.6
O=C(O)C[C@@H]1C[C@@H]2c3cc(NS(=O)(=O)c4ccccc4)ccc3O[C@@H]2[C@H](CO)O1,nt,nt,-93.5*,0.9
C[C@@H]1CN([C@@H](C)CO)C(=O)c2cc(NC(=O)Nc3ccc(C(F)(F)F)cc3)ccc2O[C@@H](C)CCCCO[C@@H]1CN(C)S(=O)(=O)c1ccccc1,76.1,nt,-43.9,1.0
C[C@H]1CN([C@@H](C)CO)C(=O)c2cc(NS(=O)(=O)c3cn(C)cn3)ccc2O[C@@H]1CN(C)Cc1ccccc1,-11.6,2.6,20.4,-1.1
CN(C)C(=O)C[C@H]1C[C@@H]2c3cc(N(C)C)ccc3O[C@@H]2[C@@H](CO)O1,-10.5,-13.2,0.2,33.5*
CCCC#Cc1ccc([C@H]2[C@H]3CN(CC4CCOCC4)CCCCN3[C@H]2CO)cc1,64.8,nt,-7.7,0.7
C[C@H]1CN([C@@H](C)CO)S(=O)(=O)c2ccc(C3=CCCCC3)cc2O[C@@H]1CN(C)C(=O)Nc1ccc2c(c1)OCO2,nt,-0.6,-2.5,-1.8
Cn1c(SCC(=O)Nc2ccc(Oc3ccccc3)cc2)nnc1-c1ccccn1,nt,0.0,nt,nt
COc1ccc(S(=O)(=O)N(C)C[C@H]2OCCCC[C@@H](C)Oc3ccc(NC(=O)Nc4ccc(C(F)(F)F)cc4)cc3C(=O)N([C@@H](C)CO)C[C@H]2C)cc1,89.4,nt,-84.6*,0.6
CN1C(=O)c2cc(NC(=O)Cc3cccs3)ccc2OC[C@H]2O[C@@H](CC(=O)N[C@H]3CCN(Cc4ccccc4)C3)CC[C@@H]21,52.0,nt,nt,1.5
C[C@@H]1CN([C@@H](C)CO)C(=O)c2cc(NS(=O)(=O)c3cccs3)ccc2O[C@@H](C)CCCCO[C@@H]1CN(C)C(=O)Nc1ccc(C(F)(F)F)cc1,nt,0.4,-82.2*,-1.4
COc1ccc(-c2cc(C)nc(SCC(=O)N3c4ccccc4Sc4ccccc43)n2)cc1,nt,-0.3,nt,nt
